In the library only some 2.8% were active in any assay of this set; here they are far more common.
SR-BI uptake up: SR-BI HDL lipid transfer activation | CHO ldlA[mSR-BI] cells, DiI-HDL uptake fluorescence, 3 h; 100 = double the neutral-control signal | activation, % at 12.5 µM | hit rate 0.096% among 320,000;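 active = mean replicate activation of at least 60% and every replicate at or above 60%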;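 also: 0% = median plate neutral-control signal and 100% = twice that signal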
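System: LDL receptor-deficient CHO ldlA cells overexpressing murine SR-BI | Timing: 3 h uptake period with compound, 37 °C | Medium: HEPES-buffered (25 mM, pH 7.4) F12 plus 0.5% BSA | Dosing: Single-point compound dose | Signal: Bottom-read fluorescence, 550/595 nm | Read-out: Retained DiI signal reflecting DiI-HDL uptake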
CAL PDZ FP-1: inhibitors of human CAL PDZ peptide binding; Q9HD26; purified CAL PDZ, TMR-peptide fluorescence polarization, 1 h; inhibition, % at 20 µM; hit rate 0.02% among 330,000; AID 504414;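 active = highest replicate inhibition of at least 40%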;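 also: plate controls were DMSO neutral control wells for no effect and unlabeled competitor peptide control wells for full effect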
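Material – purified CerCALP PDZ construct · Detection – FP readout, S and P plane fluorescence · Measure – percent inhibition from loss of millipolarization · Controls – unlabelled peptide for full inhibition, DMSO wells as neutral · Probe or stimulus – TMR-labelled reporter peptide T*-PRC34 bound in PDZ groove · Times – 1 h at RT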
CAL PDZ FP-2: inhibitors of human CAL PDZ peptide binding. Q9HD26. purified CAL PDZ, TMR-peptide fluorescence polarization, 1 h. AID 602252. inhibition, % at 24.9 µM. hit rate 0.92% among 300,000;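 active = mean inhibition of at least 30% with at least half of replicates also reaching 30%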;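 also: 0% = DMSO neutral control and 100% = excess unlabeled competitor peptide PRC23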
SR-BI HDL uptake: inhibitors of mouse SR-BI mediated HDL lipid uptake | hit rate 0.96% among 320,000 | Q61009 | ldlA[mSR-BI] CHO cells, DiI-HDL uptake fluorescence, 3 h | inhibition, % at 12.5 µM;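 active = mean replicate inhibition of at least 70% and a set share of replicates each scoring 70 or more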;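 also: 0% = median of neutral control wells and 100% = median of positive control wells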
dFosB activator: activators of mouse delta FosB homodimer | activation, % at 25 µM | purified delta FosB, TAMRA-CDK5 oligo fluorescence polarization; percent of positive-control signal above neutral wells | hit rate 0.99% among 340,000 | AID 493131 | P13346;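 active = mean activation above about 17%, with every replicate also reaching it, limit read from the data, passing the limit was not always enough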
Target sequence (P13346 whole entry, looked up): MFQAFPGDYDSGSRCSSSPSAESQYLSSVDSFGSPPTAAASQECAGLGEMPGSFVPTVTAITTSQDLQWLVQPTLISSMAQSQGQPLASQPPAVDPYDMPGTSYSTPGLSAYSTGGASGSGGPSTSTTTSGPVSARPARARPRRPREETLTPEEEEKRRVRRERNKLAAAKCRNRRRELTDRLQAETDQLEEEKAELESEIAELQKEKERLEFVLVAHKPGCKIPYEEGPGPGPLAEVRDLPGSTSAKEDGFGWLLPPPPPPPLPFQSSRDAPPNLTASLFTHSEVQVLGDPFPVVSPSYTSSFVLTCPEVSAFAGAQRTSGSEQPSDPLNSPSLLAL
An asterisk follows results filed as active.

`FC(F)Oc1ccc(NC(=S)NCc2nc3ccccc3[nH]2)cc1` gave SR-BI uptake up 29.7, CAL PDZ FP-1 -2.1, CAL PDZ FP-2 40.7*, SR-BI HDL uptake -29.7 and dFosB activator -7.0.
CC(C)CNC(=S)NNC(=O)CC(C)O (centres undefined) was read as SR-BI uptake up 8.1, CAL PDZ FP-1 -0.4, CAL PDZ FP-2 77.0*, SR-BI HDL uptake -8.1 and dFosB activator -2.4.
CCN1C(=NCC(C)C)N[C@@H](c2cccc(F)c2)C(C(=O)OC)=C1C was read as SR-BI uptake up -5.6, CAL PDZ FP-1 0.1, CAL PDZ FP-2 -4.8, SR-BI HDL uptake 5.6 and dFosB activator -13.7.
`CCC/C=N/NC(=O)c1cccc(Br)c1` gave SR-BI uptake up 7.1, CAL PDZ FP-1 -1.1, CAL PDZ FP-2 86.3*, SR-BI HDL uptake -7.1 and dFosB activator -0.4.
`Cc1ccccc1NC(=O)CCc1c(C)nn(-c2ccc(N3CCCCC3)nn2)c1C` gave SR-BI uptake up -81.8, CAL PDZ FP-1 -1.7, CAL PDZ FP-2 0.1, SR-BI HDL uptake 81.8* and dFosB activator -10.4.
For N/C(=N\OC(=O)c1ccc2c(c1)OCO2)c1ccncc1 the results were SR-BI uptake up 6.2, CAL PDZ FP-1 -1.0, CAL PDZ FP-2 48.3*, SR-BI HDL uptake -6.2 and dFosB activator -3.8.
`Cc1ccsc1/C=N/NC(=O)c1nnn(-c2nonc2N)c1CN(C)c1ccccc1` gave SR-BI uptake up -7.2, CAL PDZ FP-1 -3.0, CAL PDZ FP-2 -1.6, SR-BI HDL uptake 7.2 and dFosB activator -10.1.
`Cc1nn(-c2ccc(N3CCCCC3)nn2)c(C)c1CCC(=O)Nc1cc(F)ccc1F` gave SR-BI uptake up -72.5, CAL PDZ FP-1 -0.1, CAL PDZ FP-2 3.5, SR-BI HDL uptake 72.5* and dFosB activator -13.2.
O=C(COC(=O)c1cc(S(=O)(=O)N2CCOCC2)ccc1Cl)Nc1ccc2c(c1)OCO2 was read as SR-BI uptake up -17.7, CAL PDZ FP-1 -2.1, CAL PDZ FP-2 78.9*, SR-BI HDL uptake 17.7 and dFosB activator -0.2.
COc1cc(OC)c(NC(=O)CCCNC(=O)Cn2cnc3sc(C)c(C)c3c2=O)cc1Cl was read as SR-BI uptake up -81.4, CAL PDZ FP-1 -4.8, CAL PDZ FP-2 -5.0, SR-BI HDL uptake 81.4* and dFosB activator 3.7.
For COc1ccc(NC(=O)c2cc(-c3ccccc3)nc3c2c(C)nn3-c2ccccc2)c(OC)c1 the results were SR-BI uptake up -87.6, CAL PDZ FP-1 -2.1, CAL PDZ FP-2 -1.1, SR-BI HDL uptake 87.6* and dFosB activator -0.2.
For O=C(Nc1ccc(N2CCCC2)c(Cl)c1)c1ccc([N+](=O)[O-])cc1 the results were SR-BI uptake up -75.1, CAL PDZ FP-1 -4.0, CAL PDZ FP-2 14.3, SR-BI HDL uptake 75.1* and dFosB activator -3.7.
CCCC(=O)Nc1ccc(NC(=S)NC(=O)c2cccs2)cc1 was read as SR-BI uptake up -13.3, CAL PDZ FP-1 -1.2, CAL PDZ FP-2 -2.6, SR-BI HDL uptake 13.3 and dFosB activator 6.6.
`Cc1ccc(CCNC(=O)CCCn2nc(C)c3c(C)n(-c4ccc(C)cc4)nc3c2=O)cc1` gave SR-BI uptake up -12.7, CAL PDZ FP-1 -3.1, CAL PDZ FP-2 -0.2, SR-BI HDL uptake 12.7 and dFosB activator 2.4.
CCOC(=O)c1c[nH]c2ccc3ccccc3c2c1=O was read as SR-BI uptake up 24.3, CAL PDZ FP-1 -2.6, CAL PDZ FP-2 53.6*, SR-BI HDL uptake -24.3 and dFosB activator -12.2.
Screening O=C(NC(C(=O)O)c1ccccc1)c1ccccc1 (centres undefined) returned SR-BI uptake up 10.6, CAL PDZ FP-1 -1.0, CAL PDZ FP-2 0.0, SR-BI HDL uptake -10.6 and dFosB activator 5.2.
For COc1ccc2nc(SCC(=O)Nc3cc(OC)c(OC)cc3C(=O)O)c(C)cc2c1 the results were SR-BI uptake up 8.3, CAL PDZ FP-1 -0.6, CAL PDZ FP-2 1.5, SR-BI HDL uptake -8.3 and dFosB activator -4.8.
Screening O=C(Nc1cccc(-c2ccc(N3CCOCC3)nn2)c1)c1ccc([N+](=O)[O-])cc1 returned SR-BI uptake up -63.4, CAL PDZ FP-1 -2.0, CAL PDZ FP-2 -4.8, SR-BI HDL uptake 63.4 and dFosB activator -1.7.
Screening CCC(C)(C(=O)NC1CCCCC1)N(C(=O)CC1NC(=O)NC1=O)c1c(C)n(C)n(-c2ccccc2)c1=O (centres undefined) returned SR-BI uptake up 7.8, CAL PDZ FP-1 -1.8, CAL PDZ FP-2 33.9*, SR-BI HDL uptake -7.8 and dFosB activator -3.7.
Screening Nc1nc(N)c2c(n1)CCCC2 returned CAL PDZ FP-1 5.2, CAL PDZ FP-2 -5.1 and dFosB activator -2.7.
`Cc1cc2cc(CN(Cc3ccc4c(c3)OCO4)C(=O)c3cnccn3)c3nnnn3c2cc1C` gave SR-BI uptake up 9.6, CAL PDZ FP-1 -3.7, CAL PDZ FP-2 -1.9, SR-BI HDL uptake -9.6 and dFosB activator -10.9.
For Oc1ccccc1-c1nnc(SCCN2CCOCC2)n1Cc1ccccc1 the results were SR-BI uptake up -57.8, CAL PDZ FP-1 -1.8, CAL PDZ FP-2 55.7*, SR-BI HDL uptake 57.8 and dFosB activator -4.0.
Screening COc1ccc(CCn2nc(C)c([N+](=O)[O-])c2C)cc1 returned SR-BI uptake up 21.7, CAL PDZ FP-1 0.6, CAL PDZ FP-2 37.9*, SR-BI HDL uptake -21.7 and dFosB activator -0.6.
O=C(Nc1cccc(C(F)(F)F)c1)Oc1ccc(Cl)c2cccnc12 was read as SR-BI uptake up 0.1, CAL PDZ FP-1 -1.4, CAL PDZ FP-2 35.2*, SR-BI HDL uptake -0.1 and dFosB activator 1.0.
Screening COc1cc(C(=O)OCC(=O)N2CCN(C(C)=O)CC2)ccc1OCC(C)C returned SR-BI uptake up -1.2, CAL PDZ FP-1 -1.3, CAL PDZ FP-2 -0.7, SR-BI HDL uptake 1.2 and dFosB activator -1.4.
CCn1ccnc1CN1CCc2c([nH]c3ccccc23)C1CC(C)C (centres undefined) was read as SR-BI uptake up -17.5, CAL PDZ FP-1 -2.1, SR-BI HDL uptake 17.5 and dFosB activator -14.7.
Screening Cc1cc(CNC(=O)c2ccc3oc(C(C)C)nc3c2)nn1C returned SR-BI uptake up -0.4, CAL PDZ FP-1 -2.0, CAL PDZ FP-2 -6.9, SR-BI HDL uptake 0.4 and dFosB activator -8.4.
`CCOc1ccc(-c2c(C(=O)N/N=C/c3ccncc3)nnn2-c2nonc2N)cc1` gave SR-BI uptake up -18.4, CAL PDZ FP-1 -3.5, CAL PDZ FP-2 -5.6, SR-BI HDL uptake 18.4 and dFosB activator -15.0.
COc1cc(NC(=O)C2CC(c3ccc(Cl)cc3)=NO2)cc(OC)c1OC (centres undefined) was read as SR-BI uptake up -13.3, CAL PDZ FP-1 5.9, CAL PDZ FP-2 -8.4, SR-BI HDL uptake 13.3 and dFosB activator 14.4.
`COc1cc(/C=N/NC(N)=O)ccc1OCC(=O)Nc1ccc(C)c(C)c1` gave SR-BI uptake up -34.8, CAL PDZ FP-1 -3.2, CAL PDZ FP-2 -3.0, SR-BI HDL uptake 34.8 and dFosB activator inconclusive.
For CCn1cc(CN2CCCC(C(=O)Nc3cccc(-c4cc5ccccc5[nH]4)c3)C2)cn1 (centres undefined) the results were SR-BI uptake up -45.7, CAL PDZ FP-1 1.6, CAL PDZ FP-2 51.5*, SR-BI HDL uptake 45.7 and dFosB activator 0.7.
COc1ccc(S(=O)(=O)N(C)C)cc1NC(=O)COC(=O)C1CC1 was read as SR-BI uptake up -7.9, CAL PDZ FP-1 -0.4, CAL PDZ FP-2 -1.8, SR-BI HDL uptake 7.9 and dFosB activator -1.5.

Screens (PubChem BioAssay)
